ChEMBL document CHEMBL1125581 (J Med Chem, 1991)
Values belong to the compound of their own block, whether it stands above or below them.

Columns and labels:
[1] = target: T1, Muscarinic acetylcholine receptor M3 (Rattus norvegicus, UniProt P08483); assay: Compound was tested for the inhibition of binding of [3H]N-Methyl-scopolamine to mmuscarinic acetylcholine receptor M3 of transfected rat A9L cells; format: cell-based
How it was run: (§1)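 Confluent A9L (transfected m1/m3) or NG108-15 (m4) cultures were lysed in 2 mM Tris-HCl pH 7.1/1 mM EDTA, 30 min, 2 °C, then homogenized. Crude membranes were spun at 50000g. Membranes (150–300 μg protein) were incubated with 0.5 nM [3H]NMS and varied analogue in DMEM-Hepes for 90 min at 37 °C, then filtered. Nonspecific binding was set with 1 μM atropine. Ki values are from 1–3 triplicate determinations.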

[2] = target: T2, Muscarinic acetylcholine receptor M2 (Rattus norvegicus, UniProt P10980); assay: Inhibition of binding of [3H]N-methylscopolamine to muscarinic acetylcholine receptor M2 of rat heart tissue membrane.; format: tissue-based
T2 sequence (P10980 whole entry): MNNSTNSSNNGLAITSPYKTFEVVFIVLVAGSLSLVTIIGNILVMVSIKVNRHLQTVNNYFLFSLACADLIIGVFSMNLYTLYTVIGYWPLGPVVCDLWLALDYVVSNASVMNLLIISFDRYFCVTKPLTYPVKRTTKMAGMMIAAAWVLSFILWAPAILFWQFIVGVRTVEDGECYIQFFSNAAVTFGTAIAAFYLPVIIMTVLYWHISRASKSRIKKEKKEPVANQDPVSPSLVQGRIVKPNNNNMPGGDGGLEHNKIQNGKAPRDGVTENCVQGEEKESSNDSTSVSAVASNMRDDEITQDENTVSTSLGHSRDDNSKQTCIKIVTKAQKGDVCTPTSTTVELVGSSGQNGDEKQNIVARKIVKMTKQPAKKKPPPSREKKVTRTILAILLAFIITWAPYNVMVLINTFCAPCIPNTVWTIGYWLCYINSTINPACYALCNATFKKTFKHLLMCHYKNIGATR
How it was run: (§2)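 Rat heart membranes (150–300 μg protein) incubated 90 min at 37 °C in DMEM-Hepes with 0.5 nM [3H]NMS and varied unlabeled analogue concentrations. Bound radioligand collected by rapid GF/B filtration, washed with ice-cold 0.9% NaCl, and scintillation counted. Nonspecific binding with 1 μM atropine subtracted. Ki values come from one to three determinations, each in triplicate.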

[3] = target: T3, Muscarinic acetylcholine receptor M1 (Rattus norvegicus, UniProt P08482); assay: Inhibition of binding of [3H]N-methylscopolamine to muscarinic acetylcholine receptor M1 of transfected rat A9L cells.; format: cell-based
T3 sequence (P08482 whole entry): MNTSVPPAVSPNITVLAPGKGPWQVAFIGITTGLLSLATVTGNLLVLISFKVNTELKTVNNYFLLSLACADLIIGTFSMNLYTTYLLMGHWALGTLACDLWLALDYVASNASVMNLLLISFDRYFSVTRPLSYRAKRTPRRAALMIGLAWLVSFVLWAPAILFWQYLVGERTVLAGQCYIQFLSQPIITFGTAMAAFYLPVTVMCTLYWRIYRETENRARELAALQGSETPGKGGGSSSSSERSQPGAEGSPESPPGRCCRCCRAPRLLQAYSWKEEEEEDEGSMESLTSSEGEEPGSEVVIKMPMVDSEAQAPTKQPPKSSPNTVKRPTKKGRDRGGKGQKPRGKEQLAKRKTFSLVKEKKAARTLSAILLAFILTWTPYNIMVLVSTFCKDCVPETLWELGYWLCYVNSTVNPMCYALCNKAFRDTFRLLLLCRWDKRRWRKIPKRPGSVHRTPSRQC

[4] = target: T4, Muscarinic acetylcholine receptor M4 (Rattus norvegicus, UniProt P08485); assay: Inhibition of binding of [3H]N-Methyl-scopolamine to muscarinic acetylcholine receptor M4 of rat […] NG108-15 cells; format: cell-based
T4 sequence (P08485 whole entry): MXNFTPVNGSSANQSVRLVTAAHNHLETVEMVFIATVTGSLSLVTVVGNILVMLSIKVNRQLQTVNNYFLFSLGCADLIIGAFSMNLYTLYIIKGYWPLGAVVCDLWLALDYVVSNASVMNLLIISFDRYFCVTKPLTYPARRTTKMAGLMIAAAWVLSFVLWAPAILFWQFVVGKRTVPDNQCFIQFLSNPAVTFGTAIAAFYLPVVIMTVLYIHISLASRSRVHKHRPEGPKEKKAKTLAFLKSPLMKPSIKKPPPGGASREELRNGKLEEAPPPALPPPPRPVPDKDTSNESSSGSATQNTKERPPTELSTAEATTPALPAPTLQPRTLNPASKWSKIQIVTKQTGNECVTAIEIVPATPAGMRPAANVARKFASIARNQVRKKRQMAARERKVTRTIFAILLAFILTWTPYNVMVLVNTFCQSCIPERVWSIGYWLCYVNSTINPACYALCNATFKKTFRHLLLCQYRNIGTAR

[5] = target: T3, Muscarinic acetylcholine receptor M1; assay: The compound was tested for the inhibition of binding of [3H]N-Methyl-scopolamine to muscarinic acetylcholine receptor M1 of transfected A9L cells.; format: cell-based; how it was run: as §1
[6] = target: T2, Muscarinic acetylcholine receptor M2; assay: The compound was tested for the inhibition of binding of [3H]N-Methyl-scopolamine to muscarinic acetylcholine receptor M2 of rat heart tissue membranes.; format: cell membranes, Membrane; how it was run: as §2
[7] = target: T1, Muscarinic acetylcholine receptor M3; assay: The compound was tested for the inhibition of binding of [3H]N-Methyl-scopolamine to Muscarinic acetylcholine receptor M3 of transfected A9L cells.; format: cell-based
How it was run: (§3)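 Crude membranes (150–300 μg protein) were incubated 90 min at 37 °C in DMEM-Hepes with 0.5 nM [3H]NMS and a range of unlabeled analogue concentrations. Incubation was stopped by rapid GF/B filtration, followed by ice-cold 0.9% NaCl washes and scintillation counting. Nonspecific binding was defined with 1 μM atropine and subtracted. Ki came from one to three determinations, each run in triplicate.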

[8] = target: T4, Muscarinic acetylcholine receptor M4; assay: Inhibition of binding of [3H]N-Methyl-scopolamine to Muscarinic acetylcholine receptor M4 of NG108-15 cells.; format: cell-based; how it was run: as §1
[9] = target: T3, Muscarinic acetylcholine receptor M1; assay: Inhibition of binding of [3H]N-Methyl-scopolamine to Muscarinic acetylcholine receptor M1 of transfected A9L cells.; format: cell-based; how it was run: as §1
[10] = target: T2, Muscarinic acetylcholine receptor M2; assay: Inhibition of binding of [3H]N-Methyl-scopolamine to Muscarinic acetylcholine receptor M2 of rat heart tissue membranes.; format: cell membranes, Membrane; how it was run: as §2
[11] = target: T2, Muscarinic acetylcholine receptor M2; assay: The compound was tested for the inhibition of binding of [3H]N-Methyl-scopolamine to muscarinic acetylcholine receptor M2 of rat heart tissue membranes; format: cell membranes, Membrane; how it was run: as §3
[12] = target: T1, Muscarinic acetylcholine receptor M3; assay: The compound was tested for the inhibition of binding of [3H]N-Methyl-scopolamine to muscarinic acetylcholine receptor M3 of transfected A9L cells.; format: cell-based; how it was run: as §3
[13] = target: T3, Muscarinic acetylcholine receptor M1; assay: The compound was tested for the inhibition of binding of [3H]N-Methyl-scopolamine to muscarinic acetylcholine receptor M1r of transfected A9L cells.; format: cell-based; how it was run: as §3

T1 sequence (P08483 whole entry): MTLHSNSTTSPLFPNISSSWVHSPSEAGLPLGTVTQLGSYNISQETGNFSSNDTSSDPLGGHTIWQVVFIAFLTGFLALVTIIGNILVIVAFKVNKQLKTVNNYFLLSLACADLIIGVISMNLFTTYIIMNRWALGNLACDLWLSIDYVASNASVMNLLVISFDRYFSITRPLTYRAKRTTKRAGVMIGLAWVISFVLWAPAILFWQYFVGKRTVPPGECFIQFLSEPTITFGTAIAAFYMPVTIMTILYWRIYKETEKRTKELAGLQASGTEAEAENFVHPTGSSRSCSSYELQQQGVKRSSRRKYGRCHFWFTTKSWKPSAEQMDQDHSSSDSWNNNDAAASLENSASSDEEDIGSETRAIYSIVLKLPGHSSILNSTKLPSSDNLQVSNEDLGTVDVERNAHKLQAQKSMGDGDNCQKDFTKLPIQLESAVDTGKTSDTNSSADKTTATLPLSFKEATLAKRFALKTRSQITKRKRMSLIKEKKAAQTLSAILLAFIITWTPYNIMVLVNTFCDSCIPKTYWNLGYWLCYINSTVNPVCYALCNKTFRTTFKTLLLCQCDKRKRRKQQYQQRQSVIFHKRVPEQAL

Ki [1]: 4020 nM
Ki [2]: 2650 nM
Ki [3]: 2840 nM
Ki [4]: 2940 nM
Compound: CNC(=O)c1ccc(CN2CCN(CC(=O)N3c4ccccc4C(=O)Nc4cccnc43)CC2)cc1

Ki [5]: 7700 nM
Ki [6]: 8000 nM
Compound: CCN1C(=O)c2ccccc2N(C(=O)CN2CCN(C)CC2)c2ncccc21

Compound: O=C1Nc2cccnc2N(C(=O)CN2CCN(CCCl)CC2)c2ccccc21
Ki [7]: 78 nM
Ki [8]: 130 nM
Ki [9]: 52 nM
Ki [10]: 210 nM

Compound: CN1CCN(CC(=O)N2c3cc(CO[Si](C)(C)C(C)(C)C)ccc3C(=O)Nc3cccnc32)CC1
Ki [11]: 4400 nM
Ki [12]: > 30000 nM
Ki [13]: > 30000 nM
